From ChEMBL document CHEMBL1150166, “Cytotoxic 3,20-epoxy-ent-kaurane diterpenoids from Isodon eriocalyx var. laxiflora” (J Nat Prod, 2002)
≈ marks a conversion by molar mass, not a printed value.

Experiments:
K562 = experiment: Cytotoxicity against human K562 cells after 48 hrs by MTT assay; format: functional, cell-based; conditions: K562, 48 h
Outline: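 Log-phase K562 cells (5 × 10⁴ cells/mL) were exposed in quadruplicate to 10⁻⁴ to 10⁻⁸ g/L drug for 48 h at 37 °C under 5% CO₂. MTT (5 mg/mL) was then added for 4 h, and formazan was dissolved in 10% SDS/5% isobutanol/HCl for 12 h at room temperature. OD was read at 570 and 630 nm. Controls were saline or DMSO, with cisplatin as the positive control.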

T-24 = experiment: Cytotoxicity against human T24 cells after 72 hrs by SRB assay; conditions: T-24, 72 h
A549 = experiment: Cytotoxicity against human A549 cells after 72 hrs by SRB assay; conditions: A549, 72 h

Row | Structure (SMILES) | IC50 (K562) | IC50 (T-24) | IC50 (A549)
1 | C=C1C(=O)[C@]23C[C@H]1CC[C@H]2[C@]12CO[C@H](CC1=O)C(C)(C)[C@H]2[C@H](O)C3=O [LAXIFLORIN J] | 0.473 µg/mL (≈ 1.37 µM) | 0.314 µg/mL (≈ 0.912 µM) | 49.1 µg/mL (≈ 142 µM)
2 | C=C1C(=O)[C@]23C[C@H]1CC[C@H]2[C@]12CO[C@H](CC1=O)C(C)(C)C2=C(O)C3=O [MAOECRYSTAL P] | 0.132 µg/mL (≈ 0.386 µM) | 0.0512 µg/mL (≈ 0.15 µM) | 69.5 µg/mL (≈ 203 µM)
3 | C=C1[C@@H]2CC[C@@H]3[C@](C2)(C(=O)[C@@H](O)[C@@H]2C(C)(C)[C@H]4CC(=O)[C@@]32CO4)[C@@H]1O [LAXILORIN L] | 1.13 µg/mL (≈ 3.25 µM) | 5.16 µg/mL (≈ 14.9 µM) | 24.7 µg/mL (≈ 71.2 µM)
4 | CC1(C)[C@H]2[C@H](O)C(=O)[C@@]34C[C@@H](CC[C@H]3[C@@]23CO[C@@H]1CC3=O)[C@@H](CO)C4=O [LAXIFLORIN K] | 11.9 µg/mL (≈ 32.8 µM) | 1750 µg/mL (≈ 4840 µM) | 
5 | C=C1[C@@H](OC(C)=O)[C@]23C[C@@]1(O)CC[C@H]2[C@]12CO[C@H](CC1=O)C(C)(C)[C@H]2[C@H](O)C3=O [LAXIFLORIN M] | 219 µg/mL (≈ 541 µM) |  | 
